The full list was thinned out, with hits kept by preference.
INS promoter act – TRM-6 insulin promoter activation. hit rate 0.81% among 130,000. TRM-6 cells (human fetal islet line), insulin promoter eGFP reporter, imaging; plate-scaled: unstimulated 0, stimulated control 100. activation, % at 2 µM;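 active = activation at 2 µM above a set limit, confirmed on inspection of the cell images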;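 note: share of cells whose green reporter signal exceeds an intensity cutoff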
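Test system: TRM-6 insulin promoter–eGFP reporter cells / Quantity: 1,000 cells per well / Reagent: tamoxifen inducer, 0.75 µM, in seeding medium / Compound dosing: 2 µM final, single concentration / Schedule: overnight tamoxifen, then two-day compound incubation at 37 °C / Measured by: automated fluorescence imaging of paraformaldehyde-fixed, Hoechst-counterstained cells, green channel / Read-out: percent activation from GFP-positive cell fraction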
Large screens that a line does not name were inactive; [ ] = dose if it differs, or a comment.

Cc1cc(N2C(=O)CC(N3CCN(c4ccc(C(=O)c5cccs5)cc4)CC3)C2=O)no1 (centres undefined)	INS promoter act 437.5
COCC(=O)OCC(=O)Nc1cc([N+](=O)[O-])ccc1Cl	INS promoter act 733
CN(CCO)c1c2c(nc3cc(-c4cccc(F)c4)nn13)CCCC2	INS promoter act 95
Cc1[nH]c2ccccc2c1CCN(Cc1cccnc1)C(=S)Nc1ccc(F)cc1	none
CCNc1nc(NCC)n2c(SCC(=O)Nc3ccc(C(F)(F)F)cc3[N+](=O)[O-])nnc2n1	none
C#C[C@]1(O)CC[C@H]2[C@@H]3CCc4cc(OC)ccc4[C@H]3CC[C@@]21C	none
COc1ccc2[nH]c(=O)c(CN(Cc3nnnn3Cc3ccc(F)cc3)CC3CCCO3)cc2c1 (centres undefined)	none
Cc1nc2cc(C(=O)N3CCc4ccccc43)ccc2n1-c1ccc(F)c(F)c1	none
Cc1ccc(C(=O)C(C)OC(=O)c2ccccc2[N+](=O)[O-])cc1 (centres undefined)	none
Cn1c(SCC(=O)Nc2ccccc2F)nnc1-c1cc2ccccc2o1	none
CN(C)CCCNC(=S)NCCNc1nc2cc3c(cc2cc1C#N)OCO3	none
CNC(=O)CSc1nnnn1-c1cc(C)ccc1C	none
Nc1ccc2c3c(cccc13)C(=O)N(c1ccccc1)C2=O	none
CN(CC(=O)N1CCCC1)S(=O)(=O)c1ccc(Cl)cc1	none
CCCNc1c(F)c(F)c2c(C)c3ccccc3nc2c1F	INS promoter act 160.0
Clc1ccc(Cc2ccc(SCc3ccccc3)nn2)c(Cl)c1	none
O=C(CN1C(=O)S/C(=C/c2ccc(N3CCOCC3)cc2)C1=O)N1CCOCC1	none
Cc1cc(C)cc(NC(=S)N2CCC(N(C)CC3CCCO3)CC2)c1 (centres undefined)	none
Cc1onc(-c2ccccc2Cl)c1C(=O)Nc1ccc(N2CCOCC2)cc1	none
O=C1OCCN1C(=O)[C@H]1[C@H](c2ccc([N+](=O)[O-])cc2)C(c2cccc(Cl)c2)=NN1c1ccccc1	INS promoter act 273
COc1ccccc1CC(NC(C)=O)C(=O)N1CCN(C(=O)Nc2ccccc2Cl)CC1 (centres undefined)	none
CCOC(=O)C1CCCN(C2CC(=O)N(c3ccccc3)C2=O)C1 (centres undefined)	none
CCN(CC)c1nc2ccccc2nc1-n1nc(C)cc1C	none
Cc1ccc(-c2nnn(CC(=O)N(CC3CCCO3)C(C(=O)NC3CCCC3)c3ccc(F)cc3)n2)o1 (centres undefined)	INS promoter act 500.0
Cc1cc(S(=O)(=O)Nc2ccc(F)cc2)c(C)s1	none
CCOC(=O)C(C)Sc1ncnc2nc[nH]c12 (centres undefined)	INS promoter act 513
COc1cccc(NC(=O)C(=O)N/N=C/c2cc(C)n(-c3ccc(Cl)c(Cl)c3)c2C)c1	none
COc1cc2nc(C3CCC3)nc(N3CCN(c4ccccc4OC)CC3)c2cc1OC	none
Cc1ccc(OCCCC(=O)NCc2ccco2)c(C)c1	none
COCCn1c(SCC(=O)NCc2ccco2)nnc1C(C)C	none
Cc1cc(C)c2cc(CN(Cc3cccnc3)C(=O)c3ccc(F)cc3)c(Cl)nc2c1	INS promoter act 130
O=C(C1CCN(C2CC(=O)N(c3cccc(Cl)c3)C2=O)CC1)N1CCCC1 (centres undefined)	none
O=C(NCc1cccnc1)c1cc(-c2ccccc2)on1	none
Cc1ccc(-n2c(-c3cccc(C)c3)n[nH]c2=S)cc1	none
Cc1ccc(NC2SC(=O)N(CC(=O)O)C2=O)cc1 (centres undefined)	none
COC(=O)c1cc(C(=O)Nc2cc(C)ccn2)cc([N+](=O)[O-])c1	none
COC(=O)C1=C(C)NC(C)=C(C(=O)OC)C1C(=O)OCC(=O)N1c2ccccc2CC1C (centres undefined)	none
O=C(N/C(=C/c1ccc(Br)cc1)C(=O)N1CCCC1=O)c1ccco1	none
CC(C)CCNC(=O)CCCC1=NS(=O)(=O)c2ccccc2N1	none
Cc1ccc(C(=O)COC(=O)CCC(=O)NC2CCCCC2)cc1C	none
COc1ccc(N(C(=O)c2ccco2)S(=O)(=O)c2cccs2)cc1	none
CCOC(=O)N1CCC(NC(=O)C(NS(=O)(=O)c2ccc3c(c2)CCN3C(C)=O)C(C)C)CC1 (centres undefined)	none
Cc1nnc2c(Oc3ccccc3)nc3ccccc3n12	INS promoter act 131
COc1ccc(C(=O)Nc2ccc3c4c(cccc24)CC3)cc1	none
O=C(NCCC1=CCCCC1)C(=O)NCC(c1ccco1)N1CCN(c2ccccc2F)CC1 (centres undefined)	none
Cc1sc2nc(CSCC(=O)N(CCC#N)c3ccccc3)[nH]c(=O)c2c1C	none
COc1ccc2cc(CN(CC3CCCO3)C(=S)Nc3ccccc3)c(=O)[nH]c2c1 (centres undefined)	none
CCOC(=O)c1ccc(NC(=O)Nc2ccc3c(c2)OCCO3)cc1	none
CCOc1ccc(Cl)cc1CSc1ncn[nH]1	none
O=C(CNC(=O)c1ccccc1)NC1(C(=O)NC2CCCCC2)CCCCC1	none
COc1ccc(CCn2nnnc2C(C(C)C)N2CCN(c3ncccn3)CC2)cc1OC (centres undefined)	INS promoter act 170
Nc1c(Cl)nc(-c2ccccc2)nc1Cl	none
COC(=O)c1cccc(NC(=O)/C=C/c2ccc([N+](=O)[O-])cc2)c1	none
CCNCc1ccccc1OCc1ccccc1	none
CC(C)OCCCNS(=O)(=O)c1ccc2ccccc2c1	none
CNC(=O)c1nnsc1S(=O)(=O)c1ccc(Cl)cc1	INS promoter act 754
Cc1cc(NC(=O)c2ccc3c(c2)OCO3)no1	none
N#Cc1c(Sc2ncc(C(F)(F)F)cc2Cl)nsc1C/C=N\OCc1c(F)cccc1Cl	INS promoter act 543
Cc1nnc(NC(=O)CSc2nnc(C)n2Cc2ccccc2)s1	none
COc1cccc(-n2c(SCC(N)=O)nnc2-c2ccncc2)c1	none
COC(=O)CN1C(=O)S/C(=C/c2cc(C)n(C)c2C)C1=O	none
O=C(Nc1ccc(S(=O)(=O)N2CCCCC2)cc1)c1ccc(CN2CCc3ccccc3C2)cc1	none
CCOC(=O)c1c(NC(=O)c2cc(-c3ccc(O)cc3)on2)sc(C(C)=O)c1C	none
COCCCn1c(Cc2csc(Nc3ccc(F)cc3)n2)nnc1SCC(N)=O	none
Cc1cccc(-n2nnc3c(=O)n(CC(=O)Nc4cc(C)on4)cnc32)c1	none
COc1ccc(CNC(=S)Nc2cccc(C)c2C)cc1	none
CC[n+]1c(/C=C/C=C/N(C(C)=O)c2ccccc2)sc2ccccc21	INS promoter act 203
O=C(/C=C/c1ccc([N+](=O)[O-])cc1)N(c1ccccn1)C1CCCCC1	none
O=C(Cc1ccc(Br)cc1)N1CCN(c2ccccc2)CC1	INS promoter act 467
N#Cc1ccccc1Cn1cc(/C=N/Nc2ccc([N+](=O)[O-])cn2)c2ccccc21	INS promoter act 400
COc1ccc(NC(=O)c2cccc(S(=O)(=O)N3CCc4ccccc43)c2)cn1	none
Cc1ccccc1NC(=O)C1CCN(S(=O)(=O)c2cccs2)CC1	none
COc1ccc(OCCN2C(=O)c3ccccc3C2=O)cc1	none
CCC(C)(C)NC(=O)C1CCN(S(=O)(=O)c2cccs2)CC1	INS promoter act active[fluoresces]
O=C(CSc1nnc(C2CC2)n1-c1ccccc1)NCCc1ccccc1	none
CNS(=O)(=O)c1cc(OC)ccc1OC	none
Cc1nn(C)cc1C(C(=O)NC1CCCCC1)N(C(=O)c1cnccn1)c1ccc(Oc2ccccc2)cc1 (centres undefined)	none
Cc1ccccc1NC1(C#N)C(=O)Nc2ccccc21 (centres undefined)	none
COc1ccccc1/C=C/C(=O)N1CCCC1	none
CCOC(=O)C(C(=O)N1CCOCC1)C1CCCCC1 (centres undefined)	none
Cc1ccc(Oc2ncccc2COC(=O)Nc2ccccc2C)cc1	INS promoter act 369
O=C(NCC1CCCO1)C1CCCN1C(=O)Nc1ccc(Cl)c(Cl)c1 (centres undefined)	none
CCc1[nH]nc(C(=O)N2CCCC(CCC(=O)N3CCN(c4ccccn4)CC3)C2)c1C (centres undefined)	none
CC(=O)c1cccc(N(CC(=O)Nc2ccc(F)cc2)S(C)(=O)=O)c1	none
Cc1ccc(S(=O)(=O)N2CCC(C(=O)NCCCOC(C)C)CC2)cc1	none
Cc1nccn1-c1cc(C(C)(C)C)nc2c(-c3ccccc3)cnn12	none
CCC1CCCCN1CCCNC(=O)c1ccc2c(=O)n(Cc3ccc(OC)cc3)c(=O)[nH]c2c1 (centres undefined)	none
Cc1[nH]c2ccccc2c1C(=O)Cn1c(=O)oc2ccccc21	none

Screening data deposited in PubChem by Columbia University Molecular Screening Center.
